ChEMBL document CHEMBL3286182, “4-aminoquinolone piperidine amides: noncovalent inhibitors of DprE1 with long residence time and potent antimycobacterial activity” (J Med Chem, 2014)
Converted amounts (≈) assume the structure as drawn. The source made the active and inactive calls. The rule behind the calls is not given here.

Legend:
[1] = tested on: Escherichia coli; test: Antimicrobial activity against Escherichia coli ARC523 at 100 uM; format: functional, organism-based
Method in brief: (§1)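 Nonmycobacterial panel of Candida albicans, Gram-negative and Gram-positive pathogens.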

[2] = tested on: Mycobacterium tuberculosis; test: Antimycobacterial activity against Mycobacterium tuberculosis H37Rv at >MIC after 21 to 28 days; format: functional
[3] = Intrinsic clearance in human liver microsomes at 1 uM up to 30 mins by LC-MS/MS analysis; format: ADME; conditions: read-out: CLH
[4] = tested on: Klebsiella pneumoniae; test: Antimicrobial activity against Klebsiella pneumoniae ARC1865 at 100 uM; format: functional, organism-based; method in brief: as §1
[5] = tested on: Mycolicibacterium smegmatis; test: Antimicrobial activity against Mycobacterium smegmatis mc2155 at 100 uM; format: functional, organism-based; conditions: str. MC2 155
[6] = biological target: Cytochrome P450 2C19 (Homo sapiens, UniProt P33261); test: Inhibition of CYP2C19 (unknown origin); format: ADME
Cytochrome P450 2C19, sequence (P33261 whole entry, canonical isoform): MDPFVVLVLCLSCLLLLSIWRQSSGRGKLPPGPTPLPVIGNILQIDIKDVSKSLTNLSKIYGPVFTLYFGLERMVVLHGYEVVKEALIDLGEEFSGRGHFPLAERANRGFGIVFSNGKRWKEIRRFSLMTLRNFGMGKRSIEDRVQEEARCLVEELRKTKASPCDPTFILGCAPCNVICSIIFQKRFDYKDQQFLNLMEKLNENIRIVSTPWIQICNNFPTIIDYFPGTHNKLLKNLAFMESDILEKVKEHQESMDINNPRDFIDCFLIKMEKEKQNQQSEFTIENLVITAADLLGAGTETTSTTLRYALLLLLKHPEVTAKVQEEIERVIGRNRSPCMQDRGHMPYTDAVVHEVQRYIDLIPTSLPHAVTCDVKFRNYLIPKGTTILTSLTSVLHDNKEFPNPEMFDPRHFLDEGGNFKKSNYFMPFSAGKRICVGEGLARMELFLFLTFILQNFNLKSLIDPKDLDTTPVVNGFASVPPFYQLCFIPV
Method in brief: (§2)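 CYP inhibition IC50 measured on isoforms CYP3A4, CYP2D6, CYP2C9, CYP2C19 and CYP1A2.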

[7] = biological target: Cytochrome P450 2D6 (Homo sapiens, UniProt P10635); test: Inhibition of CYP2D6 (unknown origin); format: ADME; method in brief: as §2
Cytochrome P450 2D6, sequence (P10635 whole entry): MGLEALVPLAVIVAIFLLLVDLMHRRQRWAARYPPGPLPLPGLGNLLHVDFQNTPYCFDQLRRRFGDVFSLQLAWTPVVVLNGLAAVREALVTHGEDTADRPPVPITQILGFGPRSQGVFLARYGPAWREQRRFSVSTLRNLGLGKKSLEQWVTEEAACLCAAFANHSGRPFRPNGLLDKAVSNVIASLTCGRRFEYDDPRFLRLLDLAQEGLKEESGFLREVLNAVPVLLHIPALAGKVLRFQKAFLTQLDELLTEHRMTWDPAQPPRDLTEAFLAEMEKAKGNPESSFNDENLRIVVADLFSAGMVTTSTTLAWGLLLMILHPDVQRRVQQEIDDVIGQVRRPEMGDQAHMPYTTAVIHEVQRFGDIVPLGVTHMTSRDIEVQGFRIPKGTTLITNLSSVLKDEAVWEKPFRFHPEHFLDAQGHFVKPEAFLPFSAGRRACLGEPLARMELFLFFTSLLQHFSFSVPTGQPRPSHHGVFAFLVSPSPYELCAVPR

[8] = tested on: Pseudomonas aeruginosa; test: Antimicrobial activity against Pseudomonas aeruginosa ARC545 at 100 uM; format: functional, organism-based; method in brief: as §1
[9] = tested on: Streptococcus pneumoniae; test: Antimicrobial activity against Streptococcus pneumoniae ARC548 at 100 uM; format: functional, organism-based; method in brief: as §1
[10] = tested on: Mycolicibacterium smegmatis; test: Antimicrobial activity against Mycobacterium smegmatis ATCC 607 at 100 uM; format: functional, organism-based
[11] = biological target: Voltage-gated inwardly rectifying potassium channel KCNH2 (Homo sapiens, UniProt Q12809); test: Inhibition of human ERG by medium-throughput electrophysiology
Voltage-gated inwardly rectifying potassium channel KCNH2, sequence (Q12809 whole entry): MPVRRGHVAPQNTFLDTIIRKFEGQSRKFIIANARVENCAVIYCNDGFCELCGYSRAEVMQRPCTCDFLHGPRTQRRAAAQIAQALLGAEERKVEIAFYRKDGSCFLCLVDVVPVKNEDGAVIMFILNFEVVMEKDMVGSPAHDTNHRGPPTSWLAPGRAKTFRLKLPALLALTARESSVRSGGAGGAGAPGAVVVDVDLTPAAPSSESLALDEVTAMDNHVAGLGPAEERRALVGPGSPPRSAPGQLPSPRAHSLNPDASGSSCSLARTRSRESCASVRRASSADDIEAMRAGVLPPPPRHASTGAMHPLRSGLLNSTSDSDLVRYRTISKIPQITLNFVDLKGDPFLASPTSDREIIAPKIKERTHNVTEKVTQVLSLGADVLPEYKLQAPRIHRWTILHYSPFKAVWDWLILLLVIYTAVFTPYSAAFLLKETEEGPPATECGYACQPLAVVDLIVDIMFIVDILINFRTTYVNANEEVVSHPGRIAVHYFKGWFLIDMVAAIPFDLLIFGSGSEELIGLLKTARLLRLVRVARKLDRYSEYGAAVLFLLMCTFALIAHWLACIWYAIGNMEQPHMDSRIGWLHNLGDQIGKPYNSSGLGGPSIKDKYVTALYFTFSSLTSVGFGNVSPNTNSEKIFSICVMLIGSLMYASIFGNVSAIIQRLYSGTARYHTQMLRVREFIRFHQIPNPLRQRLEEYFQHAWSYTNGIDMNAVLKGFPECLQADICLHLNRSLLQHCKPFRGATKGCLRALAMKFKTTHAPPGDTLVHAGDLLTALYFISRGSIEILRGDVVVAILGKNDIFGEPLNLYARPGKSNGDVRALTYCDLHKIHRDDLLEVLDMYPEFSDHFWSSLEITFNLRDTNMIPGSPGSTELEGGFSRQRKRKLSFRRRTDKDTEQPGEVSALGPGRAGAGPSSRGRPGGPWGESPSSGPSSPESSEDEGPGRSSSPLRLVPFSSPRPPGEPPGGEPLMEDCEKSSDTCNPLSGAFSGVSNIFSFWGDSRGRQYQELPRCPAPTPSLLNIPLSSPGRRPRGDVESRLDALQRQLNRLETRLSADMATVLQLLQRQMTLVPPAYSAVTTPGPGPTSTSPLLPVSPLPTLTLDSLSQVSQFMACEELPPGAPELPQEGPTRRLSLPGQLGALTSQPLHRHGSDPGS

[12] = Inhibition of Mycobacterium smegmatis DprE1 Y321H mutant using farnesylphosphoryl-beta-D-ribofuranose as substrate assessed as conversion of amplex red to resorufin after 30 mins; design: species or system Mycolicibacterium smegmatis
Method in brief: (§3)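 Recombinant M. smegmatis DprE1 (thioredoxin-6His fusion), wild type or Y321H, 75 nM. Enzyme was preincubated 30 min in FAD assay mix: 50 mM glycylglycine pH 8.5, 200 mM potassium glutamate, 10 μM FAD, 0.002% Brij-35, 2% DMSO. Reaction was started with 300 μM farnesylphosphoryl-β-D-ribofuranose, 0.01 mg/mL HRP and 50 μM amplex red at 25 °C.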

[13] = tested on: Mycolicibacterium smegmatis; test: Binding affinity to Mycobacterium smegmatis recombinant DprE1 assessed as dissociation constant
Method in brief: (§4)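 Progress curves (fluorescence vs time) recorded at several inhibitor concentrations with 75 nM Msm DprE1 in the FAD/HRP/Amplex Red coupled assay, pH 8.5, 25 °C. A single-step reversible slow-binding model was fitted globally, with vs and vi fitted per concentration and koff and Kiapp shared. Half-life and residence time were derived from koff.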

[14] = tested on: Mycobacterium tuberculosis; test: Antimycobacterial activity against Mycobacterium tuberculosis over expressing InhA after 5 days by standard microdilution method; format: functional; conditions: 120 h
[15] = Octanol-water partition coefficient, log D of the compound by shake-flask method; format: physicochemical
[16] = biological target: Mu-type opioid receptor (Homo sapiens, UniProt P35372); test: Inhibition of mu opioid receptor (unknown origin)
Mu-type opioid receptor, sequence (P35372 whole entry): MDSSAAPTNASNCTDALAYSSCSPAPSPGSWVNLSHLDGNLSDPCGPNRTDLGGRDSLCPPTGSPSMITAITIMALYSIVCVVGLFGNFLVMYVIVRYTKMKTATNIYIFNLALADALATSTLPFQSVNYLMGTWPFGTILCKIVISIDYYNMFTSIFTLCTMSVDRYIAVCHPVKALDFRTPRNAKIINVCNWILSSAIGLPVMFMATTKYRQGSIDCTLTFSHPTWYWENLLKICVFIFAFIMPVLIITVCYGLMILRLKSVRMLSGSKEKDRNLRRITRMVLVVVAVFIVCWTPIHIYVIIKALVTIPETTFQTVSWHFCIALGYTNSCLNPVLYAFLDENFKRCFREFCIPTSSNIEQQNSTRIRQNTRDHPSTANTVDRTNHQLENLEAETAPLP
Method in brief: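 Secondary pharmacology panel of binding, enzyme and functional assays covering 24 molecular targets. Activity recorded as a defined Ki/IC50/EC50.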

[17] = tested on: Escherichia coli; test: Antimicrobial activity against Escherichia coli ARC524 at 100 uM; format: functional, organism-based; method in brief: as §1
[18] = tested on: Staphylococcus aureus; test: Antimicrobial activity against Staphylococcus aureus ARC517 at 100 uM; format: functional, organism-based; method in brief: as §1
[19] = tested on: Mycobacterium tuberculosis; test: Antimycobacterial activity against Mycobacterium tuberculosis over expressing PimA after 5 days by standard microdilution method; format: functional; conditions: 120 h
[20] = biological target: T1, Cytochrome P450 1A2 (Homo sapiens, UniProt P05177); test: Inhibition of CYP1A2 (unknown origin); format: ADME; method in brief: as §2
T1 sequence (P05177 whole entry): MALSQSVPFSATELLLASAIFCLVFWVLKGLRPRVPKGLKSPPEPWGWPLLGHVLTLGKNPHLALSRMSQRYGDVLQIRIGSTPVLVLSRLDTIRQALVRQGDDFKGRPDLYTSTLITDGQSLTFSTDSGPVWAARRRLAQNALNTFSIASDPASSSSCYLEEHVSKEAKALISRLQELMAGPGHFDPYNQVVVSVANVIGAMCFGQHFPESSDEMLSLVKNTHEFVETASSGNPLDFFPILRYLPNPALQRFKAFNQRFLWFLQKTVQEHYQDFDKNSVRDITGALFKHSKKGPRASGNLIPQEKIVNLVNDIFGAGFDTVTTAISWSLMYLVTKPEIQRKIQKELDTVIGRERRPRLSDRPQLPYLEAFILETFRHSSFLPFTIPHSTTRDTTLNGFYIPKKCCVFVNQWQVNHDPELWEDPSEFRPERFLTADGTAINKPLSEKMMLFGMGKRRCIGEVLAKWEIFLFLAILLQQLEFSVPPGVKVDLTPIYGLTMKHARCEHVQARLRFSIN

[21] = tested on: Mycolicibacterium smegmatis; test: Ratio of IC50 for Mycobacterium smegmatis DprE1 Y321H mutant to IC50 for Mycobacterium smegmatis recombinant wild type DprE1; method in brief: as §3
[22] = tested on: Mycobacterium tuberculosis; test: Antimycobacterial activity against Mycobacterium tuberculosis over expressing TopA after 5 days by standard microdilution method; format: functional; conditions: 120 h
[23] = Solubility of the compound in 0.1 M phosphate buffer at pH 7.4 after 24 hrs by UV and MS analysis; format: physicochemical
[24] = tested on: Haemophilus influenzae; test: Antimicrobial activity against Haemophilus influenzae ARC446 at 100 uM; format: functional, organism-based; method in brief: as §1
[25] = tested on: Mycobacterium tuberculosis; test: Antimycobacterial activity against Mycobacterium tuberculosis over expressing DprE1 after 5 days by standard microdilution method; format: functional; conditions: 120 h
[26] = Cytotoxicity against human A549 cells after 72 hrs by resazurin based fluorescence assay; format: cell-based; conditions: read-out: MIC
Method in brief: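 Cytotoxicity read as MMIC, the MIC on the A549 cell line.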

[27] = biological target: Cytochrome P450 2C9 (Homo sapiens, UniProt P11712); test: Inhibition of CYP2C9 (unknown origin); format: ADME; method in brief: as §2
Cytochrome P450 2C9, sequence (P11712 whole entry): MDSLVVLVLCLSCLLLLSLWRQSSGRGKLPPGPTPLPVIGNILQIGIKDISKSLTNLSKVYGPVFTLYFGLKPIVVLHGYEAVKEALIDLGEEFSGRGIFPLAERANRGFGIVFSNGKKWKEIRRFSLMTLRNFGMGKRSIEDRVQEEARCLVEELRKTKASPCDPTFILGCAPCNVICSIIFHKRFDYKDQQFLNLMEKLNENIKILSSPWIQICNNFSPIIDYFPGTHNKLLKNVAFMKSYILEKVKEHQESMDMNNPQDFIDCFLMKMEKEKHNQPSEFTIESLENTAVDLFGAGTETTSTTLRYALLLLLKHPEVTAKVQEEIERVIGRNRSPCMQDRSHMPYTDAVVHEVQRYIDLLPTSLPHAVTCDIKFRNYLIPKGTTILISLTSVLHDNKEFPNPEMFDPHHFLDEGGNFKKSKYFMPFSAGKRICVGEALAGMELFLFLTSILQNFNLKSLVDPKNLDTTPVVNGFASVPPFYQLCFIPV

[28] = tested on: Mycolicibacterium smegmatis; test: Binding affinity to Mycobacterium smegmatis recombinant DprE1 assessed as half life; method in brief: as §4
[29] = tested on: Pseudomonas aeruginosa; test: Antimicrobial activity against Pseudomonas aeruginosa ARC546 at 100 uM; format: functional, organism-based; method in brief: as §1
[30] = biological target: Cytochrome P450 3A4 (Homo sapiens, UniProt P08684); test: Inhibition of CYP3A4 (unknown origin); format: ADME; method in brief: as §2
Cytochrome P450 3A4, sequence (P08684 whole entry): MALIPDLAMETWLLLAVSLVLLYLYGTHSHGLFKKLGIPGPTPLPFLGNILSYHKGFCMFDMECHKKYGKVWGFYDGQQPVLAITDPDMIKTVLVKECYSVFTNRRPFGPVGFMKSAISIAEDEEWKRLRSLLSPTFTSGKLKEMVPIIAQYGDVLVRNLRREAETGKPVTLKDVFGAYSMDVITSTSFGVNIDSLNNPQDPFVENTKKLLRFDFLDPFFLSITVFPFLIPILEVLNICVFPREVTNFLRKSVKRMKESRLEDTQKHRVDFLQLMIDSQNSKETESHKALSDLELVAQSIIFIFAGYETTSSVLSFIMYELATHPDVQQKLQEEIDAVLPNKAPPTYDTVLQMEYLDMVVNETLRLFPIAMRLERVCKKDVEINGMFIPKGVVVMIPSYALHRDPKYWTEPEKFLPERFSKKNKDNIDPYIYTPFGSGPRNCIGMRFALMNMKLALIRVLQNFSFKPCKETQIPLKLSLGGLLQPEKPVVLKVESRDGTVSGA

[31] = Permeability of the compound from basolateral to apical side in human Caco2 cells; format: ADME, cell-based; conditions: Caco-2, read-out: permeability
[32] = Fraction unbound in human plasma at 20 uM after 18 hrs by equilibrium dialysis method; format: ADME, cell-free
[33] = tested on: Mycobacterium tuberculosis; test: Antimycobacterial activity against Mycobacterium tuberculosis H37Rv under hypoxic condition after 6 days by resazurin assay; format: functional; conditions: 144 h
[34] = tested on: Mycobacterium tuberculosis; test: Antimycobacterial activity against Mycobacterium tuberculosis H37Rv after 5 days by standard microdilution method; format: functional; conditions: 120 h
[35] = tested on: Mycolicibacterium smegmatis; test: Binding affinity to Mycobacterium smegmatis recombinant DprE1 assessed as residence time; method in brief: as §4
[36] = tested on: Haemophilus influenzae; test: Antimicrobial activity against Haemophilus influenzae ARC158 at 100 uM; format: functional, organism-based; method in brief: as §1
[37] = tested on: Candida albicans; test: Antimicrobial activity against Candida albicans ARC527 at 100 uM; format: functional, organism-based; method in brief: as §1
[38] = Intrinsic clearance in rat cryopreserved hepatocytes assessed per 10^6 cells at 1 uM up to 120 mins by LC-MS/MS analysis; format: ADME, cell-based, Hepatocyte; conditions: read-out: CLH
[39] = Inhibition of Mycobacterium smegmatis recombinant DprE1 using farnesylphosphoryl-beta-D-ribofuranose as substrate assessed as conversion of amplex red to resorufin after 30 mins; design: species or system Mycolicibacterium smegmatis
Method in brief: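 Msm DprE1 (thioredoxin-6His fusion of Msm Rv3790) at 75 nM, preincubated 30 min with 10 μM FAD. Buffer: 50 mM glycylglycine pH 8.5, 200 mM potassium glutamate, 0.002% Brij-35, 2% DMSO, 25 °C. Started with 300 μM farnesylphosphoryl-β-D-ribofuranose, 0.01 mg/mL HRP and 50 μM Amplex Red.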

[40] = Permeability of the compound from apical to basolateral side in human Caco2 cells; format: ADME, cell-based; conditions: Caco-2, read-out: permeability
[41] = tested on: Mycolicibacterium smegmatis; test: Binding affinity to Mycobacterium smegmatis recombinant DprE1 at 0.5 to 10000 nM up to 30 mins
[42] = tested on: Mycolicibacterium smegmatis; test: Binding affinity to Mycobacterium smegmatis DprE1 Y321H mutant at 0.5 to 10000 nM up to 30 mins

Cn1ncc(C(=O)N2CCC(Nc3cc(=O)[nH]c4ccccc34)CC2)c1Cl
Activity [1]: inactive
MBC [2]: 6.3 µM (≈ 2.43 µg/mL)
microsomal CLint at 1 µM [3]: < 4 µL/min/mg
Activity [4]: inactive
Activity [5]: inactive
INH [6]: > 30 µM
INH [7]: > 30 µM
Activity [8]: inactive
Activity [9]: inactive
Activity [10]: inactive
IC50 [11]: > 100000 nM
IC50 [12]: > 10000 nM
Kdiss [13]: 0.00016 s⁻¹
MIC [14]: 6.3 µM (≈ 2.43 µg/mL)
logD [15]: 1.6
IC50 [16]: 21900 nM
Activity [17]: inactive
Activity [18]: inactive
MIC [19]: 3.1 µM (≈ 1.2 µg/mL)
INH [20]: > 30 µM
fold change (FC) [21]: > 63
MIC [22]: 3.1 µM (≈ 1.2 µg/mL)
solubility at 24 h [23]: 255 µM (≈ 98.4 µg/mL)
Activity [24]: inactive
MIC [25]: > 100 µM
MCC at 72 h [26]: > 200 µM
INH [27]: > 30 µM
T1/2 [28]: 1.2 h
Activity [29]: inactive
INH [30]: > 30 µM
Papp B→A [31]: 14 ×10⁻⁶ cm/s
fraction unbound at 18 h, 20 µM [32]: 0.3
IC80 [33]: > 100000 nM
MIC [34]: 6.25 µM (≈ 2.41 µg/mL)
TIME [35]: 1.73 h
Activity [36]: inactive
Activity [37]: inactive
hepatocyte CLint at 1 µM [38]: 1.5 µL/min/1e6 cells
IC50 [39]: 150 nM
Papp A→B [40]: 0.5 ×10⁻⁶ cm/s

Cn1ncc(C(=O)N2[C@@H]3CC[C@H]2C[C@@H](Nc2cc(=O)[nH]c4ccc(F)cc24)C3)c1Cl
Activity [41]: Active
IC50 [12]: 550 nM
Activity [42]: Active
fold change (FC) [21]: 12
MIC [25]: 6.25 µM (≈ 2.69 µg/mL)
MIC [34]: 0.39 µM (≈ 0.168 µg/mL)
IC50 [39]: 30 nM
